# TRPC6 inh: blocks the mouse TRPC6 cation channel; HEK293-TRPC6, membrane potential dye, ACh-evoked depolarization; hits give low values; B-score at 10 µM; 310,000 tested, 1.1% active;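 active = B-score under library mean minus 3 SD, initial fluorescence not abnormally high, positive integrated signal ratio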;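 also: B-score derived from integrated fluorescence ratio over the kinetic read; more negative B-score means stronger inhibition of depolarization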
# Target sequence (Q61143 whole entry, looked up): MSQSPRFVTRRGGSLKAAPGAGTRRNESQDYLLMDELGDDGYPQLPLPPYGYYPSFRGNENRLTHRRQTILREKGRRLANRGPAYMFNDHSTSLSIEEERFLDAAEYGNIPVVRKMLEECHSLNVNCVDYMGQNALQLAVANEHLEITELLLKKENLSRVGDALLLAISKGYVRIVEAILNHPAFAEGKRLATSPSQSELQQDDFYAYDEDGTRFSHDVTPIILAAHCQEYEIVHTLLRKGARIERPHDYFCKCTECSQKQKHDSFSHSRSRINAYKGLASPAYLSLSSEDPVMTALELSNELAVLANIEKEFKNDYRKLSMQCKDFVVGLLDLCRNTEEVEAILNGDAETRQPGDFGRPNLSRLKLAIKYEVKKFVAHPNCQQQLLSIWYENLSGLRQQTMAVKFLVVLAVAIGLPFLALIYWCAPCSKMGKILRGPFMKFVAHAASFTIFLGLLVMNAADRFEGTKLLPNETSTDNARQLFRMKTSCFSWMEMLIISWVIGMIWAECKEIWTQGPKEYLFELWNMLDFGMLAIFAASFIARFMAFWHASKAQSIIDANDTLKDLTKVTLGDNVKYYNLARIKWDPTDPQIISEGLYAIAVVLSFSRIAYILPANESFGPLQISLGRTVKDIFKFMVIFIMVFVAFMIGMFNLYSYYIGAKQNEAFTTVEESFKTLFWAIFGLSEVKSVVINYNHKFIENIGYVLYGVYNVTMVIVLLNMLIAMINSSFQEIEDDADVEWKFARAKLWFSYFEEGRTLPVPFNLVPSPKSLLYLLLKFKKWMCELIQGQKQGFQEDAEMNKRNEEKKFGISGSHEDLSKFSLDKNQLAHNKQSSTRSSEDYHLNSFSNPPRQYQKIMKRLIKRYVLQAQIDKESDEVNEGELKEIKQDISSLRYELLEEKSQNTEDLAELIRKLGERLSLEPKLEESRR
# Kir21 inh: inhibitors of mouse Kir2.1 inward-rectifier potassium channel; HEK293-Kir2.1, FluxOR thallium flux fluorescence; hits give low values; P35561; 310,000 tested, 0.85% active; B-score at 10 µM;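 active = fluorescence ratio B-score at or below minus 3 SD of library scores, with starting-brightness B-score within 2 SD, cut at about -4.2 in these data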;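 also: channel flux triggered by added potassium and thallium sulfate stimulus; B-score of peak minus minimum fluorescence over baseline after thallium stimulus; more negative B-score means stronger Kir2.1 block with less thallium influx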
# TRPC4 block: blocks the mouse TRPC4 cation channel. HEK293 TRPC4beta/mu-opioid, DAMGO-evoked Fluo4 calcium flux; hits give low values. AID 2247. 300,000 tested, 0.39% active. B-score at 10 µM. Q9QUQ5;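 active = B-score over 3 SD under the library average, no early fluorescence shift, positive overall ratio signal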
#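 material = TRPC4beta/mu-opioid receptor HEK293 cell line | probe or stimulus = sequential submaximal and maximal DAMGO stimulation | compound dosing = one concentration per compound | measured by = Fluo4 Ca2+ flux fluorescence | evaluation = integrated fluorescence ratio relative to baseline, converted to per-well B score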
# TRPC4 act: activators of mouse TRPC4 channel; Q9QUQ5; HEK293 TRPC4beta/mu-opioid, Fluo4 calcium fluorescence; hits give high values; B-score at 10 µM; 310,000 tested, 0.49% active;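 active = B-score above 5 SD of library B-scores, and initial fluorescence ratio not above library mean plus 5 SD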;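 also: positive B-score marks a calcium rise read as TRPC4 activation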
#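 Incubation: 45 min room-temperature Fluo4 loading, 110 s read / System: HEK293 cells stably co-expressing mouse TRPC4beta and mu-opioid receptor / Signal: Fluo4 fluorescence, kinetic / Control set: buffer (low) and maximal DAMGO (high) / Measure: integrated baseline-normalised fluorescence ratio, converted to per-well B score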
# TRPC6 act: activates the mouse TRPC6 cation channel | Q61143 | HEK293-TRPC6 membrane potential dye fluorescence; hits give high values | AID 2550 | 310,000 tested, 0.13% active | B-score at 10 µM;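 active = B-score of the integrated fluorescence ratio above library mean plus 3 SD, and starting fluorescence ratio within library mean plus 5 SD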;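 also: higher score means more depolarization so channel activation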
# TRPC4 PAM: allosterically enhances the mouse TRPC4 cation channel | 310,000 tested, 0.42% active | HEK293 TRPC4beta/mu-opioid, DAMGO EC20, Fluo-4 Ca2+ flux; hits give high values | AID 2227 | B-score at 10 µM;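 active = B-score of calcium response area above 5 SD of library B-scores, with initial fluorescence ratio within 5 SD of library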;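 also: B-score of integrated fluorescence ratio over time as area under calcium response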
# TRPC4 sel inh 2: mouse TRPC4 off-target activity of TRPC6 inhibitors, second screen | shares compounds with TRPC6 inh | HEK293 TRPC4/MOR, membrane potential dye fluorescence; channel activated by saturating DAMGO dose | inhibition, % at 10 µM | 920 tested, 42% active | AID 2776;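 active = compounds whose fluorescence signal differed from control wells by over 3 SD, either direction, in both duplicate plates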
# TRPC4 spec: selectivity of TRPC6 inhibitors: effect on mouse TRPC4; shares compounds with TRPC6 inh; HEK293 TRPC4/mu-opioid, membrane potential fluorescence; activity change, negative = inhibition, % at 10 µM; 920 tested, 61% active; AID 2777;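 active = rise or fall in signal beyond 3 SD of buffer-only wells in both replicate plates, either sign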;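 also: integrated kinetic ratio of fluorescence range over baseline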
# HEK293 MPD ctr 2-1: second check of TRPC6 inhibitor effects in parental HEK293 cells. shares compounds with TRPC6 inh. parental HEK293 membrane potential dye fluorescence; maximal acetylcholine challenge after compound addition. signal change vs control, % at 10 µM. 920 tested, 31% active;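 active = membrane potential signal moving either way by over 3 SD of the maximum-effect control, in both duplicate plates, meaning non-specific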
# HEK293 MPD ctr-1: checks TRPC6 inhibitor effects in parental HEK293 cells; shares compounds with TRPC6 inh; parental HEK293 membrane potential dye fluorescence; 920 tested, 60% active; membrane potential signal change, % at 10 µM;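 active = membrane potential signal shifting up or down by more than 3 SD of buffer-only wells, on both duplicate plates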
# HEK293 MPD ctr-2: parental HEK293 nonspecific activity of TRPC6 modulators | shares compounds with TRPC6 inh | membrane potential dye fluorescence | membrane potential signal change, % at 10 µM | 2,400 tested, 51% active | AID 488924;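 active = membrane potential signal moves up or down beyond 5 SD from buffer-only wells, on both duplicate plates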
# HEK293 MPD ctr 2-2: parental HEK293 nonspecific activity of TRPC6 modulators, second screen | shares compounds with TRPC6 inh | membrane potential dye fluorescence; after compound, maximal acetylcholine stimulation | inhibition, % at 10 µM | 2,400 tested, 14% active;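 active = membrane potential signal drops by more than 5 SD from the mean control signal, in both duplicate plates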;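 also: plate controls were acetylcholine ECmax control wells for no effect and buffer only wells for full effect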
# TRPC4 ctr mod: tests whether TRPC6 modulators also affect mouse TRPC4 | shares compounds with TRPC6 inh | HEK293 TRPC4/mu-opioid, membrane potential fluorescence | percent change from control (negative = decrease, positive = increase), % at 10 µM | 2,400 tested, 69% active | AID 488927;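 active = membrane potential signal moved up or down beyond 5 SD of buffer control wells, in both duplicate plates, actives on both sides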;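 also: plate controls were assay buffer wells for no effect and DAMGO maximal-effect wells for full effect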
# TRPC4 ctr inh 2: second check of whether TRPC6 modulators also affect mouse TRPC4; HEK293 TRPC4/mu-opioid, membrane potential dye fluorescence; stimulated with maximal-effect DAMGO; shares compounds with TRPC6 inh; inhibition, % at 10 µM; AID 488928; 2,400 tested, 55% active;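 active = drop in membrane potential signal beyond 5 SD of the control wells in both duplicate plates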;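 also: TRPC4 counter screen for TRPC6 hits run under conditions tuned for TRPC6 not TRPC4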
# TRPC6 inh conf: confirmation of mouse TRPC6 inhibitors; shares compounds with TRPC6 inh; HEK293-TRPC6, membrane potential dye, ACh-evoked depolarization; inhibition, % at 10 µM; 3,300 tested, 43% active; AID 488960;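 active = fluorescence ratio falls more than 5 SD below the full-stimulation control mean, in both duplicate runs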;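 also: integrated fluorescence ratio of peak minus minimum over baseline after agonist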
# TRPC6 act confirm: mouse TRPC6 activator confirmation | shares compounds with TRPC6 inh | HEK293-TRPC6 membrane potential dye fluorescence, FDSS | activation, % at 10 µM | 2,800 tested, 11% active;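 active = ratio signal rise beyond 5 SD above unstimulated control wells' mean, seen in both duplicate runs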;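 also: plate controls were buffer EC0 wells for no effect and acetylcholine ECmax response for full effect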
# The depositor's hits bear a star; i = inactive; · = not tested or not shown; + = active, no number. Hits are enriched below; roughly 3% of the tested compounds scored in any of these assays.
SMILES,TRPC6 inh,Kir21 inh,TRPC4 block,TRPC4 act,TRPC6 act,TRPC4 PAM,HEK293 MPD ctr-2,HEK293 MPD ctr 2-2,TRPC4 ctr mod,TRPC4 ctr inh 2,TRPC6 inh conf,TRPC6 act confirm,others
Cc1cc(NC(=O)Nc2cc(Cl)sc2Cl)no1,i,-1.6,i,i,i,i,·,·,·,·,·,·,
CCCCN(C)CCCNC(=O)CN1C(=O)COc2ccc(S(=O)(=O)N3CCOCC3)cc21,-5.4*,1.1,i,i,i,i,i,i,i,i,i,i,
CCc1ccc(CNc2ccc3c(c2)ncn3C)cc1,-6.3*,-0.81,i,i,i,i,i,i,-14%*,61%*,37%*,i,
Cc1cccn2c(=O)c3cc(C(=O)NC4CCCC4)c(=N)n(C4CCCCC4)c3nc12,i,0.34,i,i,i,i,·,·,·,·,·,·,
Cc1cc(NS(=O)(=O)c2ccc(NC(=O)COc3ccc(Cl)cc3Cl)cc2)no1,i,1.5,i,i,i,i,·,·,·,·,·,·,
Cc1cc(NCCN2CCOCC2)c2ccc3ccccc3c2n1,-6.5*,-2.2,i,i,i,i,-94%*,65%*,-26%*,70%*,57%*,i,
O=C1C(=O)c2c(C(=O)c3ccccc3)coc2-c2ccccc21,-6.2*,2.2,i,i,i,i,-80%*,i,-18%*,72%*,60%*,i,
Cc1nccn1CCCNC(=O)C1CCC(=O)N(Cc2ccccc2F)C1 (stereo not drawn),i,-0.58,i,i,i,i,·,·,·,·,·,·,
Fc1ccc(CSc2nnc(-c3cccs3)o2)cc1,-7.4*,0.88,i,i,i,i,·,·,·,·,i,i,TRPC4 sel inh 2=i;TRPC4 spec=i;HEK293 MPD ctr 2-1=i;HEK293 MPD ctr-1=i
CCOC(=O)c1c(C)oc2c(CC(=O)c3ccccc3)c(Cl)c(O)c(O)c12,-9*,0.89,i,i,i,i,·,·,·,·,i,i,TRPC4 sel inh 2=i;TRPC4 spec=i;HEK293 MPD ctr 2-1=i;HEK293 MPD ctr-1=i
NC1=NC2CS(=O)(=O)CC2S1 (stereo not drawn),i,-1.5,i,i,i,i,·,·,·,·,·,·,
N#Cc1cc2c(=O)n3ccccc3nc2n(CCCN2CCOCC2)c1=O,-12*,1.3,i,i,i,i,-285%*,85%*,-48%*,49%*,56%*,i,
CCN(CC)CCCNC(=O)c1cc(-c2ccc(O)cc2)on1,i,1.4,i,i,i,i,·,·,·,·,·,·,
COC(=O)c1ccc(N2CCN(C)CC2)c(NC(=O)c2ccc(Br)o2)c1,-6.7*,0.99,i,142*,i,i,-268%*,82%*,-38%*,94%*,74%*,i,
Clc1ccc(-c2nc(NCCCN3CCOCC3)c3ccccc3n2)cc1,-6.7*,-3.1,i,i,i,i,·,·,·,·,61%*,i,TRPC4 sel inh 2=72%*;TRPC4 spec=-24%*;HEK293 MPD ctr 2-1=i;HEK293 MPD ctr-1=-328%*
Cc1ccc(S(=O)(=O)N2CCC(Oc3cccc(C(F)(F)F)c3)CC2)cc1,-7.3*,-0.07,i,i,i,i,·,·,·,·,i,·,TRPC4 sel inh 2=i;TRPC4 spec=i;HEK293 MPD ctr 2-1=i;HEK293 MPD ctr-1=i
Cn1c(=O)c2c(nc(N3CCCCCC3)n2Cc2cccc3ccccc23)n(C)c1=O,-8.8*,0.33,i,i,i,13*,·,·,·,·,i,i,TRPC4 sel inh 2=i;TRPC4 spec=i;HEK293 MPD ctr 2-1=i;HEK293 MPD ctr-1=i
COc1ccc2c(c1)c1c3n2CCN(C)C3=NCC1,-13*,0.85,i,i,i,i,-290%*,90%*,-44%*,46%*,58%*,i,
O=C(NCCc1nccs1)C1CCC(=O)N(Cc2cccc(C(F)(F)F)c2)C1 (stereo not drawn),i,-0.41,i,i,i,i,·,·,·,·,·,·,
Clc1ccc(OCCN2CCOCC2)cc1Cl,i,0.33,i,i,i,i,·,·,·,·,·,·,
O=C(/C=C/c1ccccc1)N(c1ccccn1)C1CCCCC1,i,-1,i,i,i,i,·,·,·,·,·,·,
Cc1ccc(/C=c2/sc3n(c2=O)CCCN=3)o1,i,-1.6,i,i,i,i,·,·,·,·,·,·,
Cc1noc(C)c1CSc1ccccc1C(=O)N1CCN(c2ccccc2)CC1,-6.9*,0.14,i,i,i,i,·,·,·,·,i,·,TRPC4 sel inh 2=i;TRPC4 spec=16%*;HEK293 MPD ctr 2-1=i;HEK293 MPD ctr-1=8.9%*
O=[N+]([O-])c1cccc(S(=O)(=O)NCCc2cccs2)c1,i,-0.75,i,i,i,i,·,·,·,·,·,·,
FC(F)(F)c1cnc(Sc2ncn[nH]2)c(Cl)c1,i,-0.03,i,i,i,i,·,·,·,·,·,·,

# Source: PubChem (Johns Hopkins Ion Channel Center)
